Assays:
[1] = test system: SF-268; assay: Antiproliferative activity against human SF-268 cells assessed as cell growth at 0.00001 M incubated for 48 hrs by SRB assay relative to control; assay type: functional; conditions: read-out: Activity
[2] = test system: SK-OV-3; assay: Antiproliferative activity against human SK-OV-3 cells assessed as cell growth at 0.00000001 M incubated for 48 hrs by SRB assay relative to control; assay type: functional; conditions: dose 10 nM, read-out: Activity
[3] = test system: SW-620; assay: Antiproliferative activity against human SW620 cells assessed as cell growth inhibition by measuring lethal concentration incubated for 48 hrs by sulforhodamine B assay; assay type: functional; conditions: read-out: LC50 (the source's name)
Summary of the method: (§1)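 NCI-60 five-dose screen (10^-4 to 10^-8 M, 10-fold dilutions; DMSO stocks). Cells in RPMI 1640 with 5% FBS and 2 mM L-glutamine, preincubated 24 h, then exposed 48 h at 37 °C, 5% CO2. Fixed with cold TCA, stained with 0.4% SRB, absorbance read at 515 nm. Time-zero plates used as reference. LC50 taken from [(Ti-Tz)/Tz]×100 […].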

[4] = test system: COLO 205; assay: Growth inhibition against human COLO 205 cells assessed as total growth inhibitory concentration incubated for 48 hrs by sulforhodamine B assay; assay type: functional
[5] = test system: T47D; assay: Antiproliferative activity against human T47D cells assessed as cell growth at 0.00000001 M incubated for 48 hrs by SRB assay relative to control; assay type: functional; conditions: dose 10 nM, read-out: Activity
[6] = test system: SNB-19; assay: Antiproliferative activity against human SNB-19 cells assessed as cell growth at 0.0000001 M incubated for 48 hrs by SRB assay relative to control; assay type: functional; conditions: dose 100 nM, read-out: Activity
[7] = test system: TK-10; assay: Antiproliferative activity against human TK-10 cells assessed as cell growth inhibition by measuring lethal concentration incubated for 48 hrs by sulforhodamine B assay; assay type: functional; conditions: read-out: LC50 (the source's name); summary of the method: as §1
[8] = test system: RXF 393; assay: Antiproliferative activity against human RXF 393 cells assessed as cell growth at 0.00000001 M incubated for 48 hrs by SRB assay relative to control; assay type: functional; conditions: dose 10 nM, read-out: Activity
[9] = test system: SK-MEL-5; assay: Growth inhibition against human SK-MEL-5 cells incubated for 48 hrs by sulforhodamine B assay; assay type: functional
[10] = test system: CAKI-1; assay: Antiproliferative activity against human CAKI-1 cells assessed as cell growth at 0.0001 M incubated for 48 hrs by SRB assay relative to control; assay type: functional; conditions: read-out: Activity
Summary of the method: (§2)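 NCI-60 five-dose screen over 10^-4–10^-8 M (10-fold dilutions). Cells grown in RPMI 1640 with 5% FBS and 2 mM L-glutamine, seeded at 5,000–40,000 cells/well and preincubated 24 h. Drug from DMSO stock, 48 h at 37 °C, 5% CO2. Adherent cells TCA-fixed and stained with 0.4% SRB; A515 read. Percent growth = (Ti−Tz)/(C−Tz)×100, or (Ti−Tz)/Tz×100 when Ti<Tz.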

[11] = test system: ACHN; assay: Antiproliferative activity against human ACHN cells assessed as cell growth at 0.00001 M incubated for 48 hrs by SRB assay relative to control; assay type: functional; conditions: read-out: Activity; summary of the method: as §2
[12] = test system: NCI/ADR-RES; assay: Antiproliferative activity against human NCI/ADR-RES cells assessed as cell growth at 0.000001 M incubated for 48 hrs by SRB assay relative to control; assay type: functional; conditions: read-out: Activity
[13] = test system: OVCAR-5; assay: Antiproliferative activity against human OVCAR-5 cells assessed as cell growth at 0.00001 M incubated for 48 hrs by SRB assay relative to control; assay type: functional; conditions: read-out: Activity
[14] = test system: A498; assay: Growth inhibition against human A498 cells assessed as total growth inhibitory concentration incubated for 48 hrs by sulforhodamine B assay; assay type: functional
[15] = test system: IGROV-1; assay: Antiproliferative activity against human IGROV-1 cells assessed as cell growth at 0.0000001 M incubated for 48 hrs by SRB assay relative to control; assay type: functional; conditions: dose 100 nM, read-out: Activity
[16] = test system: HCC 2998; assay: Growth inhibition against human HCC 2998 cells assessed as total growth inhibitory concentration incubated for 48 hrs by sulforhodamine B assay; assay type: functional
[17] = test system: MDA-MB-435; assay: Antiproliferative activity against human MDA-MB-435 cells assessed as cell growth inhibition by measuring lethal concentration incubated for 48 hrs by sulforhodamine B assay; assay type: functional; conditions: read-out: LC50 (the source's name)
[18] = test system: ACHN; assay: Antiproliferative activity against human ACHN cells assessed as cell growth at 0.0001 M incubated for 48 hrs by SRB assay relative to control; assay type: functional; conditions: read-out: Activity; summary of the method: as §2
[19] = test system: HOP-62; assay: Antiproliferative activity against human HOP-62 cells assessed as cell growth inhibition by measuring lethal concentration incubated for 48 hrs by sulforhodamine B assay; assay type: functional; conditions: read-out: LC50 (the source's name)
[20] = test system: HT-29; assay: Antiproliferative activity against human HT-29 cells assessed as cell growth inhibition by measuring lethal concentration incubated for 48 hrs by sulforhodamine B assay; assay type: functional; conditions: read-out: LC50 (the source's name)
[21] = test system: M14; assay: Antiproliferative activity against human M14 cells assessed as cell growth inhibition by measuring lethal concentration incubated for 48 hrs by sulforhodamine B assay; assay type: functional; conditions: read-out: LC50 (the source's name)
[22] = test system: NCI-H460; assay: Antiproliferative activity against human NCI-H460 cells assessed as cell growth at 0.0001 M incubated for 48 hrs by SRB assay relative to control; assay type: functional; conditions: read-out: Activity
[23] = test system: NCI-H23; assay: Growth inhibition against human NCI-H23 cells assessed as total growth inhibitory concentration incubated for 48 hrs by sulforhodamine B assay; assay type: functional
[24] = test system: EKVX; assay: Antiproliferative activity against human EKVX cells assessed as cell growth at 0.00001 M incubated for 48 hrs by SRB assay relative to control; assay type: functional; conditions: read-out: Activity
Summary of the method: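 NCI-60 five-dose screen (10^-4 to 10^-8 M). Cells grown in RPMI 1640 with 5% FBS and 2 mM L-glutamine, plated at 5,000-40,000 cells/well and preincubated 24 h. Drug given from DMSO stock, then 48 h at 37 °C, 5% CO2. For adherent lines, cells fixed with cold TCA, SRB-stained and read at 515 nm. Percent growth taken against time-zero and untreated control.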

[25] = test system: KM12; assay: Antiproliferative activity against human KM12 cells assessed as cell growth at 0.000001 M incubated for 48 hrs by SRB assay relative to control; assay type: functional; conditions: read-out: Activity
[26] = test system: Calf thymus DNA; assay: Binding affinity to calf thymus DNA assessed as fluorescence quenching intensity at 5 uM at temperature of 298 K by fluorescence spectroscopic method relative to control; assay type: nucleic-acid assay; conditions: Bos taurus
[27] = test system: MOLT-4; assay: Growth inhibition against human MOLT-4 cells incubated for 48 hrs by sulforhodamine B assay; assay type: functional
[28] = test system: MDA-MB-468; assay: Antiproliferative activity against human MDA-MB-468 cells assessed as cell growth at 0.0001 M incubated for 48 hrs by SRB assay relative to control; assay type: functional; conditions: read-out: Activity
[29] = test system: CCRF-CEM; assay: Antiproliferative activity against human CCRF-CEM cells assessed as cell growth inhibition by measuring lethal concentration incubated for 48 hrs by sulforhodamine B assay; assay type: functional; conditions: read-out: LC50 (the source's name)
[30] = test system: NCI-H322M; assay: Antiproliferative activity against human NCI-H322M cells assessed as cell growth inhibition by measuring lethal concentration incubated for 48 hrs by sulforhodamine B assay; assay type: functional; conditions: read-out: LC50 (the source's name)
[31] = test system: LOX IMVI; assay: Antiproliferative activity against human LOX IMVI cells assessed as cell growth at 0.000001 M incubated for 48 hrs by SRB assay relative to control; assay type: functional; conditions: read-out: Activity
[32] = test system: NCI-H226; assay: Antiproliferative activity against human NCI-H226 cells assessed as cell growth at 0.0001 M incubated for 48 hrs by SRB assay relative to control; assay type: functional; conditions: read-out: Activity

**Q.** What does the source list for COc1ccc(-c2cn3ccnc3c(-c3ccc4ncn(C5CCCCC5)c4c3)n2)cc1?
**A.** growth at 10 µM [1]: 25%; growth at 0.01 µM [2]: 87%; CC50 [3]: > 100 µM; TGI [4]: 14.4 µM; growth at 0.01 µM [5]: 85%; growth at 0.1 µM [6]: 108%; CC50 [7]: > 100 µM; growth at 0.01 µM [8]: 102%; GI50 [9]: 0.698 µM; growth at 100 µM [10]: 26%; growth at 10 µM [11]: 13%; growth at 1 µM [12]: 38%; growth at 10 µM [13]: 31%; TGI [14]: > 100 µM; growth at 0.1 µM [15]: 90%; TGI [16]: > 100 µM; CC50 [17]: > 100 µM; growth at 100 µM [18]: 23%; CC50 [19]: > 100 µM; CC50 [20]: > 100 µM; CC50 [21]: > 100 µM; growth at 100 µM [22]: 5%; TGI [23]: > 100 µM; growth at 10 µM [24]: 25%; growth at 1 µM [25]: 57%; Activity [26]: 75%; GI50 [27]: 2.66 µM; growth at 100 µM [28]: 10%; CC50 [29]: > 100 µM; CC50 [30]: > 100 µM; growth at 1 µM [31]: 44%; growth at 100 µM [32]: 39%

**Q.** With c1ccc(Cn2cnc3ccc(-c4nc(-c5ccc6c(c5)ncn6C5CCCCC5)cn5ccnc45)cc32)cc1 as the molecule, how does the growth at 10 µM [1] read?
**A.** 2%

**Q.** What about the growth at 0.01 µM [2] of the same molecule?
**A.** 84%

**Q.** And the CC50 [3]?
**A.** > 100 µM

**Q.** And the TGI [4]?
**A.** 3.99 µM

**Q.** What about the growth at 0.01 µM [5] of the same molecule?
**A.** 86%

**Q.** And the growth at 0.1 µM [6]?
**A.** 103%

**Q.** And the CC50 [7]?
**A.** > 100 µM

**Q.** What about the growth at 0.01 µM [8] of the same molecule?
**A.** 101%

**Q.** What about the GI50 [9] of the same molecule?
**A.** 1.5 µM

**Q.** And the growth at 100 µM [10]?
**A.** 23%

**Q.** What about the growth at 10 µM [11] of the same molecule?
**A.** 11%

**Q.** And the growth at 1 µM [12]?
**A.** 84%

**Q.** What about the growth at 10 µM [13] of the same molecule?
**A.** -3%

**Q.** What about the TGI [14] of the same molecule?
**A.** 3.57 µM

**Q.** And the growth at 0.1 µM [15]?
**A.** 93%

**Q.** And the TGI [16]?
**A.** 3.41 µM

**Q.** What about the CC50 [17] of the same molecule?
**A.** > 100 µM

**Q.** And the growth at 100 µM [18]?
**A.** 23%

**Q.** And the CC50 [19]?
**A.** > 100 µM

**Q.** What about the CC50 [20] of the same molecule?
**A.** > 100 µM

**Q.** What about the CC50 [21] of the same molecule?
**A.** > 100 µM

**Q.** And the growth at 100 µM [22]?
**A.** -24%

**Q.** What about the TGI [23] of the same molecule?
**A.** 4.49 µM

**Q.** And the growth at 10 µM [24]?
**A.** -31%

**Q.** And the growth at 1 µM [25]?
**A.** 93%

**Q.** And the Activity [26]?
**A.** 35%

**Q.** What about the GI50 [27] of the same molecule?
**A.** 1.67 µM

**Q.** And the growth at 100 µM [28]?
**A.** -7%

**Q.** What about the CC50 [29] of the same molecule?
**A.** > 100 µM

**Q.** What about the CC50 [30] of the same molecule?
**A.** > 100 µM

**Q.** What about the growth at 1 µM [31] of the same molecule?
**A.** 88%

**Q.** What about the growth at 100 µM [32] of the same molecule?
**A.** 36%
